{"source": "paper PMC3397176", "about": "(Journal of Medicinal Chemistry, 2012)", "key": {"Bcl-xL": {"biological_target": "Bcl-xL (Homo sapiens, UniProt Q07817)", "sequence (Q07817 whole entry)": "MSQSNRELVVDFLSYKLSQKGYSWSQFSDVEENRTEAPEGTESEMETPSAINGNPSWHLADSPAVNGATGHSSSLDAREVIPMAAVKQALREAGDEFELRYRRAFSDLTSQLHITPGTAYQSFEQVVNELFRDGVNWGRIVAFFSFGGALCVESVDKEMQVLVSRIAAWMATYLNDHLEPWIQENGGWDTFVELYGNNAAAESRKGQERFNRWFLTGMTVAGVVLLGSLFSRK", "test": "FP-based competitive binding assay, Bcl-xL", "conditions": "Bcl-2 and Bcl-xL"}, "Aqueous solubility": {"test": "Aqueous solubility", "type": "physicochemical"}, "Bcl-2": {"biological_target": "Bcl-2 (Homo sapiens, UniProt P10415)", "sequence (P10415 whole entry)": "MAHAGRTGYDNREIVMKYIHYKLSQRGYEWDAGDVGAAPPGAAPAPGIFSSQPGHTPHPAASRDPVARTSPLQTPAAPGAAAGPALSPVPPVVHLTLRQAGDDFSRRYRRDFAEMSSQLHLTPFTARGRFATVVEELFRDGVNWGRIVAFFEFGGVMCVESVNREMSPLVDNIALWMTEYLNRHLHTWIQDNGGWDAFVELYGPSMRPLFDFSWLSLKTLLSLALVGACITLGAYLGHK", "test": "FP-based competitive binding assay, Bcl-2"}, "[1]": {"test_system": "H146 small-cell lung cancer cell line", "test": "Cell growth assay", "type": "cell-based, Human", "conditions": "H146 and H1417"}, "H146 cancer cell line": {"test_system": "H146 cancer cell line", "test": "Cell death assay", "type": "cell-based, Human", "conditions": "H146, 24 h, trypan blue", "summary_of_the_method": "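Human small cell lung cancer H146 cells from ATCC, grown in RPMI-1640 with 10% FBS, exposed to test compound for 24 h. Cells then collected and stained with trypan blue. Blue-stained or morphologically unhealthy cells were scored as dead, with at least 100 cells counted per sample.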"}, "[2]": {"test_system": "cleavage of PARP and caspase-3 in the H146 cell line", "test": "Western blotting of PARP and caspase-3 cleavage, H146", "type": "cell-based, Human", "conditions": "H146, 24 h, as low as", "summary_of_the_method": "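H146 cells (RPMI-1640, 10% FBS) treated with test compound for 24 h, then lysed on ice for 20 min in RIPA buffer (PBS, 1% NP40, 0.5% Na-deoxycholate, 0.1% SDS) with […] and protease inhibitors. Cleared lysates were protein-quantified, run on 4–20% SDS-PAGE and transferred to PVDF. Blots were blocked in 5% milk and probed with rabbit anti-PARP, anti-caspase-3 and anti-GAPDH, then HRP secondary and chemiluminescence.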"}}, "note": "Several values for one entry are separate records, joined by “and”; a condition that tells them apart may be missing. Equal entries are not always repeated.", "data": [{"smiles": "CN(C)CCC(CSc1ccccc1)Nc1ccc(S(=O)(=O)NC(=O)c2ccc(N3CCN(c4cccc(-c5c(-c6ccc(Cl)cc6)cn(CC[C@H](O)CO)c5C(=O)NCCCN5CCN(C)CC5)c4)CC3)cc2)cc1[N+](=O)[O-]", "note": "(stereo in doubt) [Compound 6, 4-(4-Chlorophenyl)-1-((S)-3,4-dihydroxybutyl)-3-(3-(4-(4-(((4-(((S)-4-(dimethylamino)-1-(phenylthio)butan-2-yl)amino)-3-nitrophenyl)sulfonyl)carbamoyl)phenyl)piperazin-1-yl)phenyl)-N-(3-(4-methylpiperazin-1-yl)propyl)-1H-pyrrole-2-carboxamide]", "values": [{"measurement": "times more potent than either 4 or 5 in binding", "setting": "Bcl-xL", "value": "> 10,000"}]}, {"smiles": "CN1CCN(CCCNC(=O)c2c(-c3ccccc3)c(-c3ccc(Cl)cc3)cn2CC[C@H](O)CO)CC1", "note": "[Compound 4, (S)-4-(4-chlorophenyl)-1-(3,4-dihydroxybutyl)-N-(3-(4-methylpiperazin-1-yl)propyl)-3-phenyl-1H-pyrrole-2-carboxamide]", "values": [{"measurement": "aqueous solubility", "setting": "Aqueous solubility", "value": "excellent aqueous solubility"}]}, {"smiles": "CN(C)CC[C@H](CSc1ccccc1)Nc1ccc(S(=O)(=O)Nc2ccc(NCCNc3cccc(-c4c(-c5ccc(Cl)cc5)cn(CC[C@H](O)CO)c4C(=O)NCCCN4CCN(C)CC4)c3)cc2)cc1[N+](=O)[O-]", "note": "[Compound 11, 4-(4-Chlorophenyl)-1-((S)-3,4-dihydroxybutyl)-3-(3-((2-((4-(4-(((R)-4-(dimethylamino)-1-(phenylthio)butan-2-yl)amino)-3-nitrophenylsulfonamido)phenyl)amino)ethyl)amino)phenyl)-N-(3-(4-methylpiperazin-1-yl)propyl)-1H-pyrrole-2-carboxamide]", "values": [{"measurement": "times less potent than 7 in binding", "setting": "Bcl-2; Bcl-2/Bcl-xL, protein not specified", "value": "at least 10"}]}, {"smiles": "CN(C)CC[C@H](CSc1ccccc1)Nc1ccc(S(=O)(=O)Nc2ccc(N3CCN(c4ccc(-c5c(-c6ccc(Cl)cc6)cn(CC[C@H](O)CO)c5C(=O)NCCCN5CCN(C)CC5)cc4)CC3)cc2)cc1[N+](=O)[O-]", "note": "[Compound 12, 4-(4-Chlorophenyl)-1-((S)-3,4-dihydroxybutyl)-3-(4-(4-(4-(4-(((R)-4-(dimethylamino)-1-(phenylthio)butan-2-yl)amino)-3-nitrophenylsulfonamido)phenyl)piperazin-1-yl)phenyl)-N-(3-(4-methylpiperazin-1-yl)propyl)-1H-pyrrole-2-carboxamide]", "values": [{"measurement": "times less potent than 7 in binding to Bcl-2", "setting": "Bcl-2", "value": "> 10"}]}, {"smiles": "CN(C)CC[C@H](CSc1ccccc1)Nc1ccc(S(=O)(=O)Nc2ccc(N3CCN(Cc4ccccc4-c4ccc(Cl)cc4)CC3)cc2)cc1[N+](=O)[O-]", "note": "[Compound 13, (R)-N-(4-(4-((4'-Chloro-[1,1'-biphenyl]-2-yl)methyl)piperazin-1-yl)phenyl)-4-((4-(dimethylamino)-1-(phenylthio)butan-2-yl)amino)-3-nitrobenzenesulfonamide]", "values": [{"measurement": "affinity times weaker than that of 1", "setting": "Bcl-2; Bcl-2 and Bcl-xL", "value": "> 10"}]}, {"smiles": "CN(C)CC[C@H](CSc1ccccc1)Nc1ccc(S(=O)(=O)Nc2ccc(N3CCN(c4cccc(-c5c(-c6ccc(Cl)cc6)cn(C)c5C(=O)NCCCN5CCN(C)CC5)c4)CC3)cc2)cc1[N+](=O)[O-]", "note": "[Compound 16, (R)-4-(4-Chlorophenyl)-3-(3-(4-(4-(4-((4-(dimethylamino)-1-(phenylthio)butan-2-yl)amino)-3-nitrophenylsulfonamido)phenyl)piperazin-1-yl)phenyl)-1-methyl-N-(3-(4-methylpiperazin-1-yl)propyl)-1H-pyrrole-2-carboxamide]", "values": [{"measurement": "times more potent than 7 in cell growth inhibition", "setting": "[1]", "value": "3–5"}]}, {"smiles": "CCOC(=O)c1c(-c2cccc(N3CCN(c4ccc(NS(=O)(=O)c5ccc(N[C@H](CCN(C)C)CSc6ccccc6)c([N+](=O)[O-])c5)cc4)CC3)c2)c(-c2ccc(Cl)cc2)cn1C", "note": "[Compound 19, (R)-Ethyl 4-(4-chlorophenyl)-3-(3-(4-(4-(4-((4-(dimethylamino)-1-(phenylthio)butan-2-yl)-amino)-3-nitrophenylsulfonamido)phenyl)piperazin-1-yl)phenyl)-1-methyl-1H-pyrrole-2-carboxylate]", "values": [{"measurement": "times less potent than 17 in binding to Bcl-2", "setting": "Bcl-2", "value": 10}, {"measurement": "times less potent than 17 in cell growth inhibition", "setting": "[1]", "value": 10}]}, {"smiles": "CN(C)CC[C@H](CSc1ccccc1)Nc1ccc(S(=O)(=O)Nc2ccc(N3CCN(c4cccc(-c5c(-c6ccc(Cl)cc6)cn(C)c5C(=O)O)c4)CC3)cc2)cc1[N+](=O)[O-]", "note": "[Compound 20, (R)-4-(4-Chlorophenyl)-3-(3-(4-(4-(4-((4-(dimethylamino)-1-(phenylthio)butan-2-yl)amino)-3-nitrophenylsulfonamido)phenyl)piperazin-1-yl)phenyl)-1-methyl-1H-pyrrole-2-carboxylic acid]", "values": [{"measurement": "cell death induction", "setting": "H146 cancer cell line", "value": "effectively induce cell death in a dose-dependent manner"}]}, {"smiles": "CCc1c(-c2ccc(Cl)cc2)c(-c2cccc(N3CCN(c4ccc(NS(=O)(=O)c5ccc(N[C@H](CCN(C)C)CSc6ccccc6)c([N+](=O)[O-])c5)cc4)CC3)c2)c(C(=O)O)n1C", "note": "[Compound 21, (R)-4-(4-Chlorophenyl)-3-(3-(4-(4-(4-((4-(dimethylamino)-1-(phenylthio)butan-2-yl)amino)-3-nitrophenylsulfonamido)phenyl)piperazin-1-yl)phenyl)-5-ethyl-1-methyl-1H-pyrrole-2-carboxylic acid]", "values": [{"measurement": "cell death induction", "setting": "H146 cancer cell line", "value": "effectively induce cell death in a dose-dependent manner"}, {"measurement": "concentration inducing substantial/robust cell death", "setting": "H146 cancer cell line", "value": "30 to 100 nM and 30 nM"}, {"measurement": "concentration inducing cleavage of PARP and caspase-3", "setting": "[2]", "value": 100, "unit": "nM"}]}]}
